Paper PMC7147967 (Nature nanotechnology, 2020)

Assays:
MCF-7/C6 tumour tissue = assay: Tumour tissue analysis after three injections; type: in vivo, Balb/c nude mice; details: 3 consecutive q.o.d. injections, 8 mg/kg, n = 6
Procedure, shortened: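 MCF-7/C6 tumour-bearing Balb/c nude mice were sacrificed after three i.v. injections given every other day. Excised tumours were processed for H&E staining, Ki-67 staining, fluorescence imaging of sections and high-magnification TEM.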

[1] = Size of nanoparticles by DLS and TEM; type: physicochemical; details: fresh NPs, 99% water content (H2O:DMSO 99:1), 20 μM
Procedure, shortened: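 Peptide in DMSO was diluted with DMSO/deionized water mixtures to give a range of water contents. Nanoparticle formation was checked by UV–vis absorption and fluorescence spectra. Freshly made nanoparticles (99% water, 20 μM) were sized by DLS and by TEM with uranyl acetate staining.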

[2] = molecular target: Soluble extracellular domain of HER2 protein (Homo sapiens, UniProt P04626); assay: Fibrillar transformation of NPs on interaction with HER2 protein; details: TEM/DLS, over 24 h, HER2 protein/peptide ligand 1:1000
Procedure, shortened: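 Soluble HER2 extracellular domain (HEK 293-expressed) was added to fresh nanoparticles (99% water, 20 μM) at a HER2/peptide ligand ratio of 1:1000. At 0.5, 6 and 24 h, samples were taken for DLS size and zeta potential, CD, and TEM with uranyl acetate staining. Bis-pyrene AIE fluorescence was followed over time to track transformation.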

[3] = tested on: MCF-7/C6 HER2+ breast cancer; assay: In vivo therapeutic effect, MCF-7/C6 xenograft; design: species or system Balb/c nude mice; details: 8 mg/kg i.v., 8 times q.o.d., n = 8 per group
Procedure, shortened: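 Balb/c nude mice bearing s.c. flank MCF-7/C6 tumours (5×10^6 cells) were randomised into five groups 10 days after inoculation. Groups received PBS or test nanoparticles i.v. every 48 h. Tumour volume and body weight were measured twice weekly over the 40-day treatment, and survival was followed. Data are mean ± s.d.; t-test or ANOVA.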

Substance | cell kill in tumour sections (H&E) (MCF-7/C6 tumour tissue) | diameter of nanoparticles [1] | structural transformation after treatment with HER2 protein [2] | time within which all mice died [3] [days]
BP-FFVLK-PEG1000 [NPs3] | No significant cell kill was detected | 25–60 nm | did not reveal any significant changes | ≤ 57
BP-GGAAK-PEG1000 [NPs4] | No significant cell kill was detected | around 20 nm | did not reveal any significant changes | ≤ 60
